# ChEMBL document CHEMBL4196009, “Novel vitexin-inspired scaffold against leukemia” (Eur J Med Chem, 2018)
# pEC50: −log10 of the molar value. Calls of active or inactive are those of the source. No cut-off for these calls is given here.
# Columns and labels:
# [1] = tested on: THLE-2; assay: Antiproliferative activity against human THLE2 cells after 72 hrs by CelTiter-Glo assay; assay type: cell-based; details: THLE-2, 72 h
# [2] = organism: Homo sapiens; assay: Inhibition of RNA polymerase 2 C-terminal domain phosphorylation at Ser2 residue in human KOPN8 cells at 30 uM pre-treated with NAC for 1 hr and measured after 3 hrs by Western blot analysis relative to control; assay type: cell-based
# In short: (§1)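 KOPN-8 cells were exposed to compound for 3 h and 24 h, with or without N-acetylcysteine added to a parallel set as antioxidant. Lysates were analysed by Western blot for cleaved PARP, Mcl-1, Ser-2-phosphorylated RNAPII CTD, cMyc, total Rb and pRb. Signals were compared against controls for dose-dependent change.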
# [3] = tested on: KOPN-8; assay: Effect on c-Myc expression in human KOPN8 cells at 100 uM pre-treated with NAC for 1 hr and measured after 24 hrs by Western blot analysis relative to control; assay type: functional
# [4] = tested on: KOPN-8; assay: Effect on c-Myc expression in human KOPN8 cells at 30 uM after 3 hrs by Western blot analysis relative to control; assay type: functional
# In short: (§2)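 KOPN-8 cells were treated at 10–100 µM final, with or without N-acetylcysteine co-addition, for 3 h and 24 h. Lysates were analysed by Western blot for PARP cleavage, Mcl-1, phospho-Ser2 RNAPII CTD, c-Myc, total Rb and pRb. Levels are relative to the vehicle control.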
# [5] = tested on: KOPN-8; assay: Induction of apoptosis in human KOPN8 cells assessed as effect on Mcl-1 level at 10 uM after 24 hrs by Western blot analysis relative to control; assay type: functional; in short: as §2
# [6] = tested on: KOPN-8; assay: Induction of apoptosis in human KOPN8 cells assessed as downregulation of Mcl-1 level after 3 to 24 hrs by Western blot analysis; assay type: functional, cell-based; in short: as §2
# [7] = organism: Homo sapiens; assay: Inhibition of RNA polymerase 2 C-terminal domain phosphorylation at Ser2 residue in human KOPN8 cells at 10 uM after 24 hrs by Western blot analysis relative to control; assay type: cell-based; in short: as §1
# [8] = tested on: KOPN-8; assay: Cell cycle arrest in human KOPN8 cells assessed as accumulation at G0/G1 phase at 10 uM after 24 hrs by propidium iodide staining-based flow cytometry (reference value: 24.77%); assay type: functional
# In short: (§3)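 KOPN-8 cells treated 24 h alongside a DMSO vehicle and a staurosporine (2.0 µM) positive control. Apoptosis was scored by FITC Annexin V / propidium iodide flow cytometry with quadrant gating (early, late apoptotic). DNA content was measured by PI staining to give the percentage of cells in G0/G1, S and G2/M. Groups were compared by t-test; error bars are SD.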
# [9] = tested on: KOPN-8; assay: Induction of apoptosis in human KOPN8 cells assessed as upregulation of cleaved PARP level at 100 uM pre-treated with NAC for 1 hr and measured after 3 hrs by Western blot analysis; assay type: functional, cell-based; in short: as §1
# [10] = target: T1, Retinoblastoma-associated protein (Homo sapiens) (UniProt P06400); assay: Inhibition of Rb phosphorylation in human KOPN8 cells assessed as ratio of phosphorylated Rb to total Rb levels at 100 uM after 3 hrs by Western blot analysis relative to control; assay type: cell-based
# T1 sequence (whole entry): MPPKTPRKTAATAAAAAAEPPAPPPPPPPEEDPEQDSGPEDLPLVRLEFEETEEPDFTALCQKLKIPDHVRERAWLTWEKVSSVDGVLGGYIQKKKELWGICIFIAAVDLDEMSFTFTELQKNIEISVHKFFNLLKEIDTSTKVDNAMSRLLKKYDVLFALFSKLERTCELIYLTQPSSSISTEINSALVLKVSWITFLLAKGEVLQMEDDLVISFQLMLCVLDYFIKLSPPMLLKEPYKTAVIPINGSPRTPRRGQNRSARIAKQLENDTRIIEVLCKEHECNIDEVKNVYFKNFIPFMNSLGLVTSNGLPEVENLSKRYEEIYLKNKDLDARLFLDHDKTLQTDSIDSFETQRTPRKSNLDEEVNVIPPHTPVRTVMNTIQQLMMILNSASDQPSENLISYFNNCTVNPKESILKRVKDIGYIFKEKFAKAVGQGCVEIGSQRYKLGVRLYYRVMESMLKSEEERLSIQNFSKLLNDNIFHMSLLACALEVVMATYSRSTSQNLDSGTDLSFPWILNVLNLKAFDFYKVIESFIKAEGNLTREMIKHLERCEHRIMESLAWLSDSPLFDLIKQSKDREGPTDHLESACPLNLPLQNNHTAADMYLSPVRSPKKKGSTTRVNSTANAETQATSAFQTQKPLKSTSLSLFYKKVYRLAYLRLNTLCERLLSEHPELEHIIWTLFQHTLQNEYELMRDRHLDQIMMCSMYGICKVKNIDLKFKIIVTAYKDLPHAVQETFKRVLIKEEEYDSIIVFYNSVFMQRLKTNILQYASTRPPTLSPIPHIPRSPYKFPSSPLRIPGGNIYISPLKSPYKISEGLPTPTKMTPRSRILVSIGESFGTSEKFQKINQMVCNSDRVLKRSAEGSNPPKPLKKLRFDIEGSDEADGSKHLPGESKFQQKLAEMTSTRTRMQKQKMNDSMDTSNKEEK
# In short: (§4)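 KOPN-8 pre-B ALL cells were treated for 3 h and 24 h, with or without N-acetyl cysteine added to a parallel set of cells as an antioxidant/ROS quencher. Lysates were analysed by Western blot for phosphorylated Rb and total Rb. The same blots also probed PARP cleavage, Mcl-1, Ser-2-phosphorylated RNAPII CTD and cMyc.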
# [11] = tested on: KOPN-8; assay: Effect on c-Myc expression in human KOPN8 cells after 3 to 24 hrs by Western blot analysis; assay type: functional, cell-based; in short: as §2
# [12] = tested on: KOPN-8; assay: Induction of apoptosis in human KOPN8 cells assessed as upregulation of cleaved PARP level at 100 uM pre-treated with NAC for 1 hr and measured after 24 hrs by Western blot analysis; assay type: functional, cell-based; in short: as §1
# [13] = tested on: SUP-B15; assay: Induction of apoptosis in human SUP-B15 cells assessed as viable cells at 10 uM after 24 hrs by Annexin V-FITC/propidium iodide staining-based flow cytometry (reference value: 82.8%); assay type: functional; details: SUP-B15, 24 h, read-out: Activity
# [14] = tested on: KOPN-8; assay: Induction of apoptosis in human KOPN8 cells assessed as effect on Mcl-1 level at 100 uM after 3 hrs by Western blot analysis relative to control; assay type: functional; in short: as §2
# [15] = target: T1, Retinoblastoma-associated protein (Homo sapiens); assay: Inhibition of Rb phosphorylation in human KOPN8 cells assessed as ratio of phosphorylated Rb to total Rb levels at 30 uM after 3 hrs by Western blot analysis relative to control; assay type: cell-based; in short: as §4
# [16] = tested on: SUP-B15; assay: Induction of apoptosis in human SUP-B15 cells assessed as viable cells at 5 uM after 24 hrs by Annexin V-FITC/propidium iodide staining-based flow cytometry (reference value: 82.8%); assay type: functional; details: SUP-B15, 24 h, read-out: Activity
# [17] = organism: Homo sapiens; assay: Inhibition of RNA polymerase 2 C-terminal domain phosphorylation at Ser2 residue in human KOPN8 cells at 0.5 uM after 24 hrs by Western blot analysis; assay type: cell-based; in short: as §1
# [18] = tested on: KOPN-8; assay: Cell cycle arrest in human KOPN8 cells assessed as accumulation at G2/M phase at 5 uM after 24 hrs by propidium iodide staining-based flow cytometry (reference value: 9.67%); assay type: functional; in short: as §3
# [19] = tested on: KOPN-8; assay: Induction of apoptosis in human KOPN8 cells assessed as effect on Mcl-1 level at 0.5 uM after 3 hrs by Western blot analysis relative to control; assay type: functional
Compound,pEC50 [1],fold change (FC) [2],fold change (FC) [3],fold change (FC) [4],fold change (FC) [5],Activity [6],fold change (FC) [7],Activity [8],Activity [9],fold change (FC) [10],Activity [11],Activity [12],viability at 10 µM [13],fold change (FC) [14],fold change (FC) [15],viability at 5 µM [16],fold change (FC) [17],Activity [18],fold change (FC) [19]
COc1ccc(-c2c(I)c(=O)c3c(OC)cc(OC)cc3n2S(=O)(=O)c2ccc(OC)cc2)cc1,4.24,0.9,0.1,0.6,1.1,Dose-dependent effect,1.8,47.22%,inactive,1,Dose-dependent effect,Active,70.5%,0.6,1,–,–,–,–
CN(C)C(=O)c1cc2cnc(Nc3ccc(N4CCNCC4)cn3)nc2n1C1CCCC1 [RIBOCICLIB],–,–,–,–,–,–,–,–,–,–,–,–,–,–,–,35.4%,2.3,28.79%,0.9
